The source made the active and inactive calls. The calls are words filed in the database; no cut-off is given here.

The subject of test [1] is HL-60. In words: Antiproliferative activity against human HL60 cells after 24 to 48 hrs by MTT assay. Format: functional, cell-based.
Test [2] deals with COLO 205. Put plainly: Antiproliferative activity against human COLO205 cells after 24 to 48 hrs by MTT assay. It counts as functional, cell-based. In general terms: Tetrazolium dyes change colour on reduction, which living cells bring about.
Test [3] deals with HCT-116. Put plainly: Antiproliferative activity against human HCT116 cells after 24 to 48 hrs by MTT assay. Format: functional, cell-based.
The subject of test [4] is MCF7. In words: Antiproliferative activity against human MCF7 cells after 24 to 48 hrs by MTT assay. It counts as functional, cell-based.
The test system of test [5] is A549. In words: Antiproliferative activity against human A549 cells after 24 to 48 hrs by MTT assay. It counts as functional, cell-based.
The nature of test [6]: Antiproliferative activity against human FR2 cells after 24 to 48 hrs by MTT assay. Format: cell-based.
The subject of test [7] is HL-60. In words: Downregulation of p110gamma protein expression levels in human HL60 cells at 1 uM after 2 hrs by Western blot analysis relative to control. Format: functional. In outline: (§1)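 HL-60 cells were exposed to test agent at 1 µM for short time intervals, including 2 h. Expression of the p110α, p110β, p110δ and p110γ isoforms was then assessed by western blotting. p110γ blots were also quantified by densitometry at each time point.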
On the technique in general: In western blotting, separated proteins are transferred to a membrane and probed.

For test [8], the system named is HL-60. In words: Downregulation of p110alpha protein expression levels in human HL60 cells at 1 uM after 2 hrs by Western blot analysis. It counts as functional, cell-based. In outline:
as §1

Test [9] deals with HL-60. Put plainly: Downregulation of p110beta protein expression levels in human HL60 cells at 1 uM after 2 hrs by Western blot analysis. Format: functional, cell-based. Put shortly:
as §1

Test [10] relates to HL-60. In words: Downregulation of p110delta protein expression levels in human HL60 cells at 1 uM after 2 hrs by Western blot analysis. It counts as functional, cell-based. In outline: as §1
For test [11], the species on record is Homo sapiens. In words: Selectivity index, ratio of IC50 for PI3K-delta (unknown origin) to IC50 for PI3K-gamma (unknown origin).
The target of test [12] is Phosphatidylinositol 4,5-bisphosphate 3-kinase catalytic subunit alpha isoform (Homo sapiens, UniProt P42336). In words: Inhibition of PI3K-alpha (unknown origin) by cell free biochemical assay.
Phosphatidylinositol 4,5-bisphosphate 3-kinase catalytic subunit alpha isoform, sequence (P42336 whole entry, canonical isoform): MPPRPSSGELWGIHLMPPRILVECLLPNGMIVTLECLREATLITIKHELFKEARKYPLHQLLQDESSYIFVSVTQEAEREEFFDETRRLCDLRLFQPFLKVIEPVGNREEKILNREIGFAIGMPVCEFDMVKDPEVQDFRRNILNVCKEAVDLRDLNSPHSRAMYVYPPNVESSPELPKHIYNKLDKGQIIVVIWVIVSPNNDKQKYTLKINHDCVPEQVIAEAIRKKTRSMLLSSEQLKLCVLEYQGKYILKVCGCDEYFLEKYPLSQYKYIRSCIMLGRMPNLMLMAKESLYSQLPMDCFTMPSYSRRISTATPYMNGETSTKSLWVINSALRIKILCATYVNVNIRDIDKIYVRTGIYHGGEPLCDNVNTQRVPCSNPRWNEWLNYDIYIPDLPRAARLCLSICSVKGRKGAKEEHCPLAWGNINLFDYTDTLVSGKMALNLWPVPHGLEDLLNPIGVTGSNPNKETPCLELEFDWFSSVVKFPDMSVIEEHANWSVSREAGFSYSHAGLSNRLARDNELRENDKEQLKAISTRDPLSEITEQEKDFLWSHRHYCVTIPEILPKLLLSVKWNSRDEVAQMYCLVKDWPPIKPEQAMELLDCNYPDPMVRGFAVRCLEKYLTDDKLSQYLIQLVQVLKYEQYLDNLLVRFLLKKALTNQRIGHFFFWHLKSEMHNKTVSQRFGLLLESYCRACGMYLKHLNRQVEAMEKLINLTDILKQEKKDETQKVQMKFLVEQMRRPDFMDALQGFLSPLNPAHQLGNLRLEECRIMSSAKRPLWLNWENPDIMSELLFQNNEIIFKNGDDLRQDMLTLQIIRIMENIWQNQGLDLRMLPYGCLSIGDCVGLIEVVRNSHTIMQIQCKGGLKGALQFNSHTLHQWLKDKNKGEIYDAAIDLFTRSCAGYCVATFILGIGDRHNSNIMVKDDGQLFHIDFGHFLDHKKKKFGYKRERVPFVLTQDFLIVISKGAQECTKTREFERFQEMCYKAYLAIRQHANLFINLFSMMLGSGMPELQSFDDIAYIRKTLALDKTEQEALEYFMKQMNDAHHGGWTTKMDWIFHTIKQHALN
Test [13] has as its target Phosphatidylinositol 4,5-bisphosphate 3-kinase catalytic subunit beta isoform (Homo sapiens, UniProt P42338). In words: Inhibition of PI3K-beta (unknown origin) by cell free biochemical assay.
Test [14] has as its target Phosphatidylinositol 4,5-bisphosphate 3-kinase catalytic subunit gamma isoform (Homo sapiens, UniProt P48736). Put plainly: Inhibition of PI3K-gamma (unknown origin) by cell free biochemical assay.
Test [15] has as its target T1, Phosphatidylinositol 4,5-bisphosphate 3-kinase catalytic subunit delta isoform (Homo sapiens, UniProt O00329).
T1 sequence (O00329 whole entry): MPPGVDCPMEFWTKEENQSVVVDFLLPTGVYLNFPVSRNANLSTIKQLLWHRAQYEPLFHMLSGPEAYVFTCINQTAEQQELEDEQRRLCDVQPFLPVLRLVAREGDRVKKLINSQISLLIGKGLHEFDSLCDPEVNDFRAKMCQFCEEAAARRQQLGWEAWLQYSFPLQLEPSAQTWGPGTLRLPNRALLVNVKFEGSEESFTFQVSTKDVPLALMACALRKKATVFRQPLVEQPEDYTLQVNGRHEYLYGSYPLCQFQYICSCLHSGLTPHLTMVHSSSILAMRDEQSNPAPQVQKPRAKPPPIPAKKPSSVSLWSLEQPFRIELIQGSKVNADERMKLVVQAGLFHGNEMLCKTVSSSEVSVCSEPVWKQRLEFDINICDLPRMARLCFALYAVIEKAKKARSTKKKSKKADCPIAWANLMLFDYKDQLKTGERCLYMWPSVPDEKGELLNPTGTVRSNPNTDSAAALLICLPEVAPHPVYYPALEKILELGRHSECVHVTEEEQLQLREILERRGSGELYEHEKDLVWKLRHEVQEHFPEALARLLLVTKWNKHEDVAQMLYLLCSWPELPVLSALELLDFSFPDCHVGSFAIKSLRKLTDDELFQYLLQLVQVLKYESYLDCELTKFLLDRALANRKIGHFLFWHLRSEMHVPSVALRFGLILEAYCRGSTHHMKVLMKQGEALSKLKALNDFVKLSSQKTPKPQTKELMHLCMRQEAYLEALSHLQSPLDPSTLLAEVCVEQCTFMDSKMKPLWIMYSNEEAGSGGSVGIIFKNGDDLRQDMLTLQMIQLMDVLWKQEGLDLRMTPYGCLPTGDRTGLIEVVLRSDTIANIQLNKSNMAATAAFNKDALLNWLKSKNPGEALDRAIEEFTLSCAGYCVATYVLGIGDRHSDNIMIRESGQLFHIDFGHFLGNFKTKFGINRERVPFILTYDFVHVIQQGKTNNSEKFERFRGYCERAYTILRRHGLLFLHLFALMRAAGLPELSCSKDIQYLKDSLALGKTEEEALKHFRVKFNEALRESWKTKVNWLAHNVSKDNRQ
Put plainly: Inhibition of PI3K-delta (unknown origin) by cell free biochemical assay.

Phosphatidylinositol 4,5-bisphosphate 3-kinase catalytic subunit beta isoform, sequence (P42338 whole entry, canonical isoform): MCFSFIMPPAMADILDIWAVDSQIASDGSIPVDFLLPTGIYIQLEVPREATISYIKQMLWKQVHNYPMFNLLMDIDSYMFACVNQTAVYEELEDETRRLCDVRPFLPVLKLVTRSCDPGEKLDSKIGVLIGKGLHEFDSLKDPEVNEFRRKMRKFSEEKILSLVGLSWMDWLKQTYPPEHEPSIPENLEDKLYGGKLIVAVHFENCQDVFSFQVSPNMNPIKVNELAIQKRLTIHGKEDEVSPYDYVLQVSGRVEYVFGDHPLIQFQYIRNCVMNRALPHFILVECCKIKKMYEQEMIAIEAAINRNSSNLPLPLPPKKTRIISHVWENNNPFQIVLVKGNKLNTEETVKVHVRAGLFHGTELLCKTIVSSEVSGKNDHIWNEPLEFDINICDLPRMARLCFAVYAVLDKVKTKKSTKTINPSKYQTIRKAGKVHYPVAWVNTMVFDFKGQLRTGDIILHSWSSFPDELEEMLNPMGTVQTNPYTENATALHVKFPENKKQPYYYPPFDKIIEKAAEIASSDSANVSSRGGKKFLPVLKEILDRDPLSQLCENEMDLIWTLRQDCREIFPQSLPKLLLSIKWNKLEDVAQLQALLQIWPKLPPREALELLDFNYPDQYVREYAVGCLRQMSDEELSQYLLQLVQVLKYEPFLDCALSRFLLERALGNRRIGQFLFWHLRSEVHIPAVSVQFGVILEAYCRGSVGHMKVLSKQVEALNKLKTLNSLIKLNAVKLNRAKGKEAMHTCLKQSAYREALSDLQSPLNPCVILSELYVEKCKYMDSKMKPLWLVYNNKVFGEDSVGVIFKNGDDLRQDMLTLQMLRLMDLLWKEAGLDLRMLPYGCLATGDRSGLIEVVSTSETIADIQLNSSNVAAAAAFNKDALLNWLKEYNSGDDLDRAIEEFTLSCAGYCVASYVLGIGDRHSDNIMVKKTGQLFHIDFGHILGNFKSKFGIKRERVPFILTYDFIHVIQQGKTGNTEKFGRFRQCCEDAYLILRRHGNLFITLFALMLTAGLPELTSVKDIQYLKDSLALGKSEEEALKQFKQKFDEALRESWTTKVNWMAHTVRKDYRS
Phosphatidylinositol 4,5-bisphosphate 3-kinase catalytic subunit gamma isoform, sequence (P48736 whole entry, canonical isoform): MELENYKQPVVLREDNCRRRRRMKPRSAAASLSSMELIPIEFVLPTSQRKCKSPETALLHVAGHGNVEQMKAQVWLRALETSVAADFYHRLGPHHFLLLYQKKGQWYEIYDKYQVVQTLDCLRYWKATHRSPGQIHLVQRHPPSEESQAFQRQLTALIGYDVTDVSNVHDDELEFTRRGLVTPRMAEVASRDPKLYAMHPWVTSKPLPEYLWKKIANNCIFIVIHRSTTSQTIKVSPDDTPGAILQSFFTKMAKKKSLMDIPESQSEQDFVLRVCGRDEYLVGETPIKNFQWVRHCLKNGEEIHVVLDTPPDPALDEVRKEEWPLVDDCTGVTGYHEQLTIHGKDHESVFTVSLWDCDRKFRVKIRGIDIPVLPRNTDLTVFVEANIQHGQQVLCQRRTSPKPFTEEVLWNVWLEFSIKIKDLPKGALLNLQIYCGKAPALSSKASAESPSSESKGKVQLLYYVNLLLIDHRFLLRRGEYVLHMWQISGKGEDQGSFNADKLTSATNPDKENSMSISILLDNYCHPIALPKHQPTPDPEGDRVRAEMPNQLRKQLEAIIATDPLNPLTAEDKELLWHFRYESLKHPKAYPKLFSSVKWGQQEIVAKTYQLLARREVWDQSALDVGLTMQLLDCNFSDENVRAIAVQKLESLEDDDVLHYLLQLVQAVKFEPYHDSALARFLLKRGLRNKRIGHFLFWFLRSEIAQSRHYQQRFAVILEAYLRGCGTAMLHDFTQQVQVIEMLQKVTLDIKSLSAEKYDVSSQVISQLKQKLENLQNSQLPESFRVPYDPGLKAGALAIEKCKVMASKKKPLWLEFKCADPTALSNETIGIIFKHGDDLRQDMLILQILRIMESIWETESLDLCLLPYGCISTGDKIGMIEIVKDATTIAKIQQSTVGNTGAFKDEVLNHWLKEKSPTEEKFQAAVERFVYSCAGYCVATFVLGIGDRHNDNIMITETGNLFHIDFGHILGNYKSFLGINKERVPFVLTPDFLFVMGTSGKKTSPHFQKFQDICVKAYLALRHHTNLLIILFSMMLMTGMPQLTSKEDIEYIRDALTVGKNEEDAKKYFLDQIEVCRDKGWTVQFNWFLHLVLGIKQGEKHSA

With `Cc1ccccc1-n1c(Cn2cc(-c3ccccc3)nn2)nc2cccc(C)c2c1=O`, the IC50 (usually the midpoint of a concentration-inhibition curve) is 1 µM in test [1]; over 10 µM in test [2]; over 10 µM in test [3]; over 10 µM in test [4]; over 10 µM in [5]; over 10 µM in [6]. Further, the IC50 in [12] was 250 µM; in test [13] it was 430 µM; in test [14], 1 µM; in [15], 5 µM. Further, the Activity in test [7] is reported as over 50%. Moreover, the result in test [8], in test [9] and in [10] was inactive. Also, the Ratio IC50 in [11] was determined as 5.
On to `COc1ccc(-c2cn(Cc3nc4cccc(C)c4c(=O)n3-c3ccccc3C)nn2)c(C)c1`, for which the concentration for half-maximal inhibition (IC50) in test [1] is 1 µM; in test [2], over 10 µM; in test [3] it was over 10 µM; in test [4], over 10 µM; in test [5], over 10 µM; in test [6], over 10 µM. Also, the 50% inhibitory concentration (IC50) in test [12] turned out to be 290 µM; in test [13], 355 µM; in test [14] it was 3 µM; in test [15] it was 10 µM. The molecule also gave an Activity in test [7] of over 50%. Besides, the result in test [8], in [9] and in test [10] was inactive. Further, the Ratio IC50 in test [11] turned out to be 3.

Source of the values: ChEMBL document CHEMBL4219103, “Design and synthesis of 1,4-substituted 1H-1,2,3-triazolo-quinazolin-4(3H)-ones by Huisgen 1,3-dipolar cycloaddition with PI3Kγ isoform selective activity” (Bioorg Med Chem Lett, 2018).
